Active and inactive are the calls of the source. The rule behind the calls is not given here.
Experiments:
[1] = Cytotoxicity against human HL60 cells by MTT assay; format: functional, HL-60
Outline: (§1)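 Cells were exposed to compound at 10 μM, and cytotoxicity was expressed as percent inhibition of growth.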

A549 = experiment: Cytotoxicity against human A549 cells by MTT assay; format: functional; outline: as §1
SH-SY5Y [2] = experiment: Neuroprotective activity in human SH-SY5Y cells assessed as inhibition Abeta25-35-induced reduction of cell viability at 1 uM compound pretreated for 2 hrs before induction cell viability measured after 24 hrs (reference value: 69.77%); format: functional
SH-SY5Y [3] = experiment: Neuroprotective activity in human SH-SY5Y cells assessed as inhibition Abeta25-35-induced reduction of cell viability at 10 uM compound pretreated for 2 hrs before induction cell viability measured after 24 hrs (reference value: 69.77%); format: functional
SH-SY5Y [4] = experiment: Neuroprotective activity in human SH-SY5Y cells assessed as inhibition OGD-induced injuries measured as increase in cell viability at 1 uM measured after 24 hrs; format: functional
Outline: (§2)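 Oxygen-glucose deprivation (OGD) injury was applied to human SH-SY5Y cells, with compounds at 1 μM or higher. Cell viability, or its increase, was compared with control and with OGD-only wells. Data are mean ± SD, n = 3-6.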

SH-SY5Y [5] = experiment: Neuroprotective activity in human SH-SY5Y cells assessed as inhibition OGD-induced injuries measured as cell viability at 10 uM measured after 24 hrs; format: functional; outline: as §2
SH-SY5Y [6] = experiment: Neuroprotective activity in human SH-SY5Y cells assessed as inhibition Abeta25-35-induced reduction of cell viability at 10 uM after 24 hrs by SRB assay; format: functional
SH-SY5Y [7] = experiment: Neuroprotective activity in human SH-SY5Y cells assessed as inhibition H2O2-induced damage measured as cell viability at 10 uM measured after 24 hrs; format: functional
Outline: (§3)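 Human SH-SY5Y cells were subjected to H2O2-induced damage, with compounds at 1 or 10 μM and L-NAC at 100 μM as the positive control. Cell viability was compared with control and with H2O2-only wells. Data are mean ± SD, n = 3-6.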

SH-SY5Y [8] = experiment: Neuroprotective activity in human SH-SY5Y cells assessed as inhibition H2O2-induced damage measured as cell viability at 1 uM measured after 24 hrs; format: functional, cell-based; outline: as §3
SH-SY5Y [9] = experiment: Neuroprotective activity in human SH-SY5Y cells assessed as inhibition OGD-induced injuries measured as cell viability at 1 uM measured after 24 hrs; format: functional; outline: as §2
SH-SY5Y [10] = experiment: Neuroprotective activity in human SH-SY5Y cells assessed as inhibition H2O2-induced damage measured as cell viability at 100 uM measured after 24 hrs; format: functional; outline: as §3

| SMILES | Activity (SH-SY5Y [2]) | Activity (SH-SY5Y [3]) | other results |
| --- | --- | --- | --- |
| Nc1ccc(-c2ccc(-c3noc(Cc4c[nH]c5ccccc45)n3)o2)cc1 | inactive | 92.4% | inhibition (INH) [1]: 26%; inhibition (INH) (A549): 2%; Activity (SH-SY5Y [4]): 18.96% |
| CC(C)(C)c1ccc(-c2ccc(-c3noc(Cc4c[nH]c5ccccc45)n3)o2)cc1 | inactive | 92.1% |  |
| c1ccc(-c2ccc(-c3noc(Cc4c[nH]c5ccccc45)n3)o2)cc1 | inactive | inactive |  |
| Nc1ccc(-c2cccc(-c3noc(Cc4c[nH]c5ccccc45)n3)c2)cc1 | inactive | 106% | Activity (SH-SY5Y [5]): inactive |
| Cc1cccc(-c2ccc(-c3noc(Cc4c[nH]c5ccccc45)n3)o2)c1 | inactive | inactive |  |
| CC(C)c1ccc(-c2ccc(-c3noc(Cc4c[nH]c5ccccc45)n3)o2)cc1 | inactive | 93.3% |  |
| O=C(O[C@@H]1Cc2c(O)cc(O)cc2O[C@@H]1c1cc(O)c(O)c(O)c1)c1cc(O)c(O)c(O)c1 [EPIGALOCATECHIN GALLATE] |  | 96.2% |  |
| N#Cc1ccc(-c2ccc(-c3noc(Cc4c[nH]c5ccccc45)n3)o2)cc1 | inactive | 93.3% |  |
| OCc1ccc(-c2ccc(-c3noc(Cc4c[nH]c5ccccc45)n3)o2)cc1 | inactive | 92.1% |  |
| CCCc1ccc(-c2ccc(-c3noc(Cc4c[nH]c5ccccc45)n3)o2)cc1 | 89.7% | 114.2% | Activity (SH-SY5Y [6]): 96% |
| CCOc1ccc(-c2ccc(-c3noc(Cc4c[nH]c5ccccc45)n3)o2)cc1 | inactive | 89.1% | Activity (SH-SY5Y [5]): 76.2%; Activity (SH-SY5Y [7]): 98%; Activity (SH-SY5Y [8]): inactive; Activity (SH-SY5Y [9]): 80.6% |
| COc1ccc(-c2ccc(-c3noc(Cc4c[nH]c5ccccc45)n3)o2)cc1 | inactive | 91.5% | Activity (SH-SY5Y [7]): 98%; Activity (SH-SY5Y [8]): inactive |
| Cc1ccc(-c2ccc(-c3noc(Cc4c[nH]c5ccccc45)n3)o2)cc1 | inactive | 80.3% |  |
| Brc1ccc(-c2ccc(-c3noc(Cc4c[nH]c5ccccc45)n3)o2)cc1 | inactive | 83.5% |  |
| Nc1ncc(-c2ccc(-c3noc(Cc4c[nH]c5ccccc45)n3)o2)cn1 | inactive | inactive | inhibition (INH) [1]: 26%; inhibition (INH) (A549): 2% |
| Cc1ccccc1-c1ccc(-c2noc(Cc3c[nH]c4ccccc34)n2)o1 | inactive | inactive |  |
| CC(=O)N[C@@H](CS)C(=O)O [ACETYLCYSTEINE] |  |  | Activity (SH-SY5Y [10]): 89.2% |
| CN1CCN(c2ccc(-c3ccc(-c4noc(Cc5c[nH]c6ccccc56)n4)o3)cc2)CC1 | inactive | inactive |  |
| c1ccc2c(Cc3nc(-c4ccc(-c5ccc(N6CCOCC6)cc5)o4)no3)c[nH]c2c1 | inactive | inactive |  |
| Fc1ccc(-c2ccc(-c3noc(Cc4c[nH]c5ccccc45)n3)o2)cc1 | inactive | 84.8% |  |
| CCCOc1ccc(-c2ccc(-c3noc(Cc4c[nH]c5ccccc45)n3)o2)cc1 | 90% | 115.5% | Activity (SH-SY5Y [5]): 84.1%; Activity (SH-SY5Y [6]): 94%; Activity (SH-SY5Y [7]): 98%; Activity (SH-SY5Y [8]): inactive; Activity (SH-SY5Y [9]): 80.4% |
| Clc1ccc(-c2ccc(-c3noc(Cc4c[nH]c5ccccc45)n3)o2)cc1 | inactive | 83.9% |  |
| Oc1ccc(-c2ccc(-c3noc(Cc4c[nH]c5ccccc45)n3)o2)cc1 | inactive | inactive |  |
| CCc1ccc(-c2ccc(-c3noc(Cc4c[nH]c5ccccc45)n3)o2)cc1 | inactive | 100% |  |
| Nc1ccc(-c2ccc(-c3noc(Cc4c[nH]c5ccccc45)n3)s2)cc1 | inactive | inactive |  |
| CN(C)c1ccc(-c2ccc(-c3noc(Cc4c[nH]c5ccccc45)n3)o2)cc1 | inactive | inactive | Activity (SH-SY5Y [7]): 98%; Activity (SH-SY5Y [8]): inactive |

— ChEMBL document CHEMBL3351263, “Synthesis and biological evaluation of novel marine-derived indole-based 1,2,4-oxadiazoles derivatives as multifunctional neuroprotective agents” (2015)
